The subject of assay [1] is A-375. Nature of the assay: Cytotoxicity in human A375 cells assessed as reduction in cell viability incubated for 24 hrs by MTT assay. In kind it is functional, cell-based. The essentials: (§1)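 MTT viability assay on A375 melanoma, A549 lung adenocarcinoma and WI-38 normal lung fibroblast cells after 24 and 48 h treatment. IC50 values are in µM, expressed as mean ± SD.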

Assay [2] relates to A549. Nature of the assay: Cytotoxicity in human A549 cells assessed as reduction in cell viability incubated for 48 hrs by MTT assay. In kind it is functional, cell-based. In outline:
as §1
In general terms: Formazan colour is commonly taken as a measure of viable cells.

The subject of assay [3] is A-375. Nature of the assay: Cytotoxicity in human A375 cells assessed as reduction in cell viability incubated for 48 hrs by MTT assay. It is filed as functional, cell-based. In outline: as §1
Assay [4] has as its system WI-38. Nature of the assay: Cytotoxicity in human WI38 cells assessed as reduction in cell viability incubated for 24 hrs by MTT assay. In kind it is cell-based. In outline: as §1
The test system of assay [5] is WI-38. Nature of the assay: Cytotoxicity in human WI38 cells assessed as reduction in cell viability incubated for 48 hrs by MTT assay. It is filed as cell-based. In outline: as §1
Assay [6] concerns A549. Nature of the assay: Cytotoxicity in human A549 cells assessed as reduction in cell viability incubated for 24 hrs by MTT assay. In kind it is functional, cell-based. The essentials:
as §1

Assay [7] concerns A549. Nature of the assay: Induction of GSH depletion in human A549 cells by fluorimetry. It is filed as functional, cell-based.
The subject of assay [8] is A-375. Nature of the assay: Induction of GSH depletion in human A375 cells by fluorimetry. It is filed as functional, cell-based.
Assay [9] is described as follows: Antioxidant activity assessed as DPPH radical scavenging activity at 1 to 1000 ug/ml incubated for 30 mins by spectrophotometry. It is filed as functional. (Loss of DPPH colour is used to gauge radical scavenging.)
Assay [10] is described as follows: Antioxidant activity at 1 to 1000 ug/ml incubated for 90 mins by FRAP assay. It is filed as functional.
Assay [11] in a line: Antioxidant activity assessed as hydroxyl radical scavenging activity at 1 to 1000 ug/ml incubated for 1 hr. In kind it is functional.
[12] abbreviates: Homo sapiens, A-375, 24 h, read-out: IC50.
Setting [13] is: Homo sapiens, A549, 48 h, read-out: IC50.
[14] abbreviates: Homo sapiens, A-375, 48 h, read-out: IC50.
Setting [15] is: Homo sapiens, A549, 24 h, read-out: IC50.
Where [16] appears, read: Homo sapiens, WI-38, 48 h, read-out: IC50.

Activity calls are given as the source filed them. No cut-off for these calls is given here.

Consider `COc1cc(C2Oc3cc(-c4cc(=O)c5c(O)cc(O)cc5o4)ccc3OC2c2cc(C(=O)NC3CCCCC3)on2)ccc1O` (stereo unspecified), for which the half-maximal inhibitory concentration (IC50) (as a rule, the concentration at which inhibition is half-maximal) with A-375 [1] (setting [12]) is 66.8 µM; in the assay on A549 [2] (setting [13]) it was 14.5 µM; with A-375 [3] (setting [14]), 28.8 µM; in the assay on WI-38 [4] (wi-38), “Non-Toxic”; in the assay with WI-38 [5] (wi-38), “Non-Toxic”; in the assay on A549 [6] (setting [15]) it was 80 µM.
As to `COc1cc(C2Oc3cc(-c4cc(=O)c5c(O)cc(O)cc5o4)ccc3OC2c2cc(C(=O)NS(=O)(=O)c3ccccc3)on2)ccc1O` (stereo unspecified), the 50% inhibitory concentration (IC50) in the assay with A-375 [1] (setting [12]) is 7.2 µM; in the assay with A549 [2] (setting [13]), 6.3 µM; in the assay on A-375 [3] (setting [14]) it was 3.5 µM; in the assay with WI-38 [4] (wi-38) it was “Non-Toxic”; in the assay with WI-38 [5] (wi-38), “Non-Toxic”; with A549 [6] (setting [15]) it was 51 µM.
`COc1cc(C2Oc3cc(-c4cc(=O)c5c(O)cc(O)cc5o4)ccc3OC2c2cc(Cc3ccccc3)on2)ccc1O` (stereo unspecified): the IC50 in the assay on A-375 [1] (setting [12]) is 4.6 µM; in the assay on A549 [2] (setting [13]), 3.9 µM; in the assay on A-375 [3] (setting [14]) it was 0.9 µM; in the assay on WI-38 [4] (wi-38), “Non-Toxic”; with WI-38 [5] (wi-38), “Non-Toxic”; in the assay with A549 [6] (setting [15]), 7 µM.
Regarding `COc1cc(C2Oc3cc(-c4cc(=O)c5c(O)cc(O)cc5o4)ccc3OC2/C=C2/C(=O)ONC2c2ccccc2)ccc1O` (stereo unspecified), the IC50 was 18.5 µM in the assay with A-375 [1] (setting [12]); 10 µM in the assay with A549 [2] (setting [13]); 15.6 µM in the assay with A-375 [3] (setting [14]); “Non-Toxic” in the assay on WI-38 [4] (wi-38); “Non-Toxic” with WI-38 [5] (wi-38); 13.5 µM with A549 [6] (setting [15]).
In the case of `COc1cc(C2Oc3cc(-c4cc(=O)c5c(O)cc(O)cc5o4)ccc3OC2/C=C2/C(=O)ONC2CCl)ccc1O` (stereo unspecified), the IC50 in the assay with A-375 [1] (setting [12]) is 0.04 µM; in the assay on A549 [2] (setting [13]), 0.07 µM; in the assay with A-375 [3] (setting [14]) it was 0.035 µM; in the assay with WI-38 [4] (Homo sapiens, WI-38, 24 h, read-out: IC50) it was 5.5 µM; with WI-38 [5] (setting [16]), 4.9 µM; with A549 [6] (setting [15]), 0.095 µM.
Turning to `COc1cc(C2Oc3cc(-c4cc(=O)c5c(O)cc(O)cc5o4)ccc3OC2/C=C2/C(=O)ON(C)C2C)ccc1O` (stereo unspecified), the half-inhibitory concentration (IC50) with A-375 [1] (setting [12]) was 3.1 µM; with A549 [2] (setting [13]), 3.8 µM; with A-375 [3] (setting [14]), 2.4 µM; with WI-38 [4] (wi-38), “Non-Toxic”; with WI-38 [5] (setting [16]) it was 68 µM; in the assay on A549 [6] (setting [15]) it was 4.5 µM.
Consider `COc1cc(C2Oc3cc(-c4cc(=O)c5c(O)cc(O)cc5o4)ccc3OC2/C=C2/C(=O)ON(c3ccccc3)C2C)ccc1O` (stereo unspecified), for which the IC50 entry is “Not Active” in the assay on A-375 [1] (a-375); 71.5 µM in the assay with A549 [2] (setting [13]); “Not Active” in the assay on A-375 [3] (a-375); “Non-Toxic” in the assay on WI-38 [4] (wi-38); “Non-Toxic” in the assay on WI-38 [5] (wi-38); 83 µM with A549 [6] (setting [15]).
With `CCCC1NOC(=O)/C1=C/C1Oc2ccc(-c3cc(=O)c4c(O)cc(O)cc4o3)cc2OC1c1ccc(O)c(OC)c1` (stereo unspecified), the IC50 in the assay on A-375 [1] (setting [12]) was 92.7 µM; in the assay with A549 [2] (a549), “Not Active”; in the assay on A-375 [3] (setting [14]) it was 60 µM; in the assay with WI-38 [4] (wi-38), “Non-Toxic”; with WI-38 [5] (wi-38) it was “Non-Toxic”; in the assay with A549 [6] (a549), “Not Active”.
Turning to `COc1cc(C2Oc3cc(-c4cc(=O)c5c(O)cc(O)cc5o4)ccc3OC2CO)ccc1O` (stereo unspecified), the outcome (in the assay on A549 [7]; with A-375 [8]; in assay [9]; in assay [10]; in assay [11]) was inactive. Further, the half-maximal inhibitory concentration (IC50) is 71.6 µM in the assay on A-375 [1] (setting [12]); 68 µM in the assay on A549 [2] (setting [13]); 49.2 µM in the assay on A-375 [3] (setting [14]); “Non-Toxic” in the assay with WI-38 [4] (wi-38); “Non-Toxic” in the assay with WI-38 [5] (wi-38); 88.6 µM with A549 [6] (setting [15]).
With `COc1cc(C2Oc3cc(-c4cc(=O)c5c(O)cc(O)cc5o4)ccc3OC2c2cc(-c3ccc(C)cc3)on2)ccc1O` (stereo unspecified), the IC50 result is “Not Active” in the assay with A-375 [1] (a-375); 77.4 µM with A549 [2] (setting [13]); “Not Active” in the assay on A-375 [3] (a-375); “Non-Toxic” in the assay with WI-38 [4] (wi-38); “Non-Toxic” in the assay on WI-38 [5] (wi-38); “Not Active” with A549 [6] (a549).
For the compound `COc1cc(C2Oc3cc(-c4cc(=O)c5c(O)cc(O)cc5o4)ccc3OC2c2cc(CN)on2)ccc1O` (stereo unspecified), the half-inhibitory concentration (IC50) in the assay on A-375 [1] (setting [12]) is 7.5 µM; with A549 [2] (setting [13]), 2.2 µM; in the assay on A-375 [3] (setting [14]) it was 4.6 µM; in the assay with WI-38 [4] (wi-38), “Non-Toxic”; in the assay on WI-38 [5] (wi-38), “Non-Toxic”; in the assay on A549 [6] (setting [15]), 5.2 µM.

(Values after ChEMBL document CHEMBL4334468, “Exploring Mitochondria-Mediated Intrinsic Apoptosis by New Phytochemical Entities: An Explicit Observation of Cytochrome c Dynamics on Lung and Melanoma Cancer Cells” (J Med Chem, 2019).)
